By apparent Kd is commonly meant a dissociation constant that holds for the conditions of the assay.

The results in this text go back to the EternaBench riboswitch data.

For the data set, the system named is MS2 coat protein. Briefly: apparent Kd, MS2 coat protein; higher = weaker binding; RNA-MaP array; FMN 200 µM where present. Summed up:
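Stalled E. coli RNA polymerase transcribed each design on Illumina sequencing-chip clusters. The clusters were titrated with SNAP-549-labelled MS2 coat protein, starting at 0.7 or 1.5 nM and doubling up to 3 µM, first without ligand and then with constant ligand, in 100 mM Tris-HCl pH 7.5, 80 mM KCl, 4 mM MgCl2, BSA, DTT, yeast tRNA and Tween-20. Green signal was normalised to red-channel RNA signal and to the control-cluster median Fmax. The apparent Kd is the median of filtered binding-curve fits made for each cluster.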

[1] abbreviates: designed as: OFF switch for flavin mononucleotide, no ligand.
[2] abbreviates: ligand present: flavin mononucleotide, designed as: OFF switch for flavin mononucleotide.
The mark [3] stands for this setting: designed as: ON switch for flavin mononucleotide, no ligand.
The mark [4] stands for this setting: ligand present: flavin mononucleotide, designed as: ON switch for flavin mononucleotide.

On to “AGAUCACAUGAGGAUCACCCAUGUCAGGAUAUGAUACUAUGUACUUCGGUACAUAGUAUCAGAAGGGAUAUAAA”, for which the “apparent Kd” value is, setting by setting: under setting [1], 70.7 nM; under setting [2], 239 nM. For “GUGGAGUACGUAGGAUAUGUAGGAUAUUCCUACAUGAGGAUCACCCAUGUAUGCAUGGAAGAAGGACAGAAGGACGUGCUCCAG”, the “apparent Kd” value runs as follows: under setting [3], 208 nM; under setting [4], 13.5 nM. Taken in the same sequence, the figures for “CGCUAUGACAUAGGAUAUUGGUACAUGAGGAUCACCCAUGUCAACCAUGAAGCUCGAUUUGUUGACAAGAAGGAUGUGGUAGCG” were 6.65 nM and 7.63 nM.

“GAUUGACGACAAUUACAUGAGGAUCACCCAUGUUGUAGUAUGCAGGAUAUGUGGUAUAUUAUUUAACAGAAGGGCAAUAAUUUU”: the “apparent Kd” value is, setting by setting: under setting [3], 81 nM; under setting [4], 42.4 nM. Regarding “GCUGCAUAGGCAGGAUAUGCAACAAUGAGAAUAAAAUAUAACUCAUUGACAUGAGGAUCACCCAUGUAGAAGGGCCUGUGCAGU”, the “apparent Kd” value was found to be 19 nM under setting [1] and 18.2 nM under setting [2]. On to “UAACAGACGCCUUACAUGAGGAUCACCCAUGUGGCCUUAACCAGAAGGCCCGGAAGAUGACUCAGGGAGGAUAUGGUUUAACAG”, for which the “apparent Kd” value reads like this: under setting [3], 349 nM; under setting [4], 57.3 nM. As for “UGUAUGGACAGAGGAUAUACGGCUAGGAGAUACUAGCCACUAUUCCUCACAUGAGGAUCACCCAUGUAGAAGGCUGUCCAUACU”, the “apparent Kd” value runs as follows: under setting [1], 17.2 nM; under setting [2], 120 nM.

For “UGAUCGAGAGAUCUUAGAUUCUGGUAGGAUAUACAUUAAAAUAGCUUUACAUGAGGAUCACCCAUGUAGAAGGACUAGAGUCUA”, the “apparent Kd” value under setting [1] stood at 7.8 nM and the “apparent Kd” value under setting [2] was 8.67 nM. For “ACUUACUGAGGAUAUACAUAGAUUUACAUGAGGAUCACCCAUGUUCCUCUAUGUAUAUAUGUAGAAGGCAGAAGUU”, the “apparent Kd” value runs as follows: under setting [1], 26.3 nM; under setting [2], 97.8 nM. In the case of “AAAACAUGAGGAUCACCCAUGUAUAGAUCGGUUGAUAGGAGUGAGGAUAUGCUUAAAAUAAGGUAGCAGAAGGCACUGGGUACA”, the “apparent Kd” value runs as follows: under setting [3], 37.1 nM; under setting [4], 40.1 nM. “UGUUGUAUUACAGGAUAUCUAGUAUUGUUAUUUAGAGAAGGGUAUUCACAUGAGGAUCACCCAUGUAUAUACGAGGAAGUUGUG”: the “apparent Kd” value by setting is: under setting [3], 38.4 nM; under setting [4], 41.4 nM. “GUCAGCUCGUGAGGAUAUACAACACUGCUUCGGCAGUGUAAUUUCCUCACAUGAGGAUCACCCAUGUAGAAGGCACGAGCUGAU”: the “apparent Kd” value is 12.7 nM under setting [1] and 242 nM under setting [2]. In the same order, the values of “CUUUCGUGAGGAUAUGUGGCUUCGAACGUGAGAUCGAGGCUACAGAAGGCACAUGAGGAUCACCCAUGUUCCUC” are 34.3 nM and 395 nM. In the case of “UUACCUUAUGAGAAGGCGGUCAUGAAACAUGAUCGAGGAUAUCAUGUAAACAUGAGGAUCACCCAUGUAUGGGUAUUAUGGUAG”, the “apparent Kd” value under setting [3] came to 303 nM and the “apparent Kd” value under setting [4] was found to be 52 nM. On to “AGGCGUGCUGAGGAUAUACUACCGGUUGCGAUAGUAGAAGGUAGCACAUGAGGAUCACCCAUGUGGUCAGAUGC”, for which the “apparent Kd” value runs as follows: under setting [1], 24 nM; under setting [2], 64.6 nM. In the same order, the values of “AUGAAGUCAGGAUAUCGUUAAUUUAGUUGUUUGUAUUAGUUCGAGAAGGGACAUGAGGAUCACCCAUGUAAGUA” are 31.7 nM and 38.5 nM. In the same order, the values of “CAGUACUGAGGAUAUACAUGAGGAUCACCCAUGUGCUUCAGCUAGGAUACUAGCAUUAGUAGAAGGCAGUACUG” are 10.9 nM and 64.1 nM. For the sequence “GGUUGACAAAGUCAACCAAAUCGAACAUGAGGAUCACCCAUGUAGGAUAUGCUACUCAAAGAGUAGCAGAAGGACAUGUGCUUU”, the “apparent Kd” value by setting is: under setting [1], 40.7 nM; under setting [2], 227 nM. As for “GGAUCCAUCACAGGAUAUGCUGGACUUUGUCCAGCAGAAGGGUGAAACAUGAGGAUCACCCAUGUAUGGAUCCAUAUAUUUAAU”, the “apparent Kd” value is 327 nM under setting [3] and 393 nM under setting [4]. As for “GAAUGGGAGUAGAAGGUACGUUAUUAGUUAAGGUAAGGAUAUACUAUAAUACAGACGACAUAUAAACAUGAGGAUCACCCAUGU”, the “apparent Kd” value was 10.3 nM under setting [3] and 6.55 nM under setting [4]. Take “GAAUGGGUAGAGGAUAUCGCCAUUUCAUCGAGGUGAGAAGGUUACACAUGAGGAUCACCCAUGUCGCCAUUAGC”: the “apparent Kd” value under setting [1] was 66.5 nM and the “apparent Kd” value under setting [2] stood at 56.7 nM. In the same order, the values of “UAUUAACAUGUAGGAUAUCUGCACGAUUAGUGCAGAGAAGGACAUGAGGAUCACCCAUGUAGAUCAUAAUAAUUUAAUUUAAUU” are 133 nM and 422 nM. For the sequence “GAUCGCCAUGUCAGGAUAUCUUGUAUACCCACGUUAGAGAAGGGACAUGAGGAUCACCCAUGUACCCUGGUUUU”, the “apparent Kd” value under setting [2] was 16.4 nM. “AUCAGCUCGUCAGGAUAUACGUCACUGCGUCAGCAGUGUGAUAAGAUCACAUGAGGAUCACCCAUGUAGAAGGGACGAGCUGAU”: the “apparent Kd” value is, setting by setting: under setting [1], 8.48 nM; under setting [2], 72.3 nM. On to “AUCAGCUCGUCAGGAUAUACGUCCUGGUAAGAUCACAUGAGGAUCACCCAUGUAGAAGGGACGAGCUGAUAAGCACGAAAGUGC”, for which the “apparent Kd” value is, setting by setting: under setting [1], 18.6 nM; under setting [2], 81.6 nM. Turning to “GGGUGGCGUAUAGGAUAUAUGGUACAUGAGGAUCACCCAUGUACAUAUGAUGUUCAUGUUUGUGUAUAGAAGGAUACGUCGCUA”, the “apparent Kd” value turned out to be 9.79 nM under setting [3] and 9.81 nM under setting [4].

For the sequence “CCUGUACAUGAGGAUCACCCAUGUUAGGAUAUUCAGCCCGUCGAGUAUAAGGGUUUAAGAAGAAGGGACGUGGC”, the “apparent Kd” value is, setting by setting: under setting [1], 15.4 nM; under setting [2], 16.1 nM. With “AAAAGACAUGAGGAUCACCCAUGUCAAGACAUAGGAGGAUAUGUCUGGAAAAAAGACUGGACAGAAGGCCUUUGUC”, the “apparent Kd” value under setting [3] was 19.9 nM and the “apparent Kd” value under setting [4] is 17.4 nM. “GUGGCUCCCACAGGAUAUCCACAUGAGGAUCACCCAUGUCUAAUUAACAAAGGAGAAGGGUGGGACAACUCUGGUGACUGAGAG”: the “apparent Kd” value was 28.9 nM under setting [3] and 5.45 nM under setting [4].

Turning to “GGAUAGGACAGAGGAUAUACGUACUAGAGAUACUAGCAAAAUUUCCUCACAUGAGGAUCACCCAUGUAGAAGGCUGUCCUAUCG”, the “apparent Kd” value turned out to be 21.4 nM under setting [1] and 563 nM under setting [2].

For “GAUUAACAUGAGGAUCACCCAUGUGAGGAUAUGGAAUGGCUCAUUGUUUGAUUUCCGUCUAGAAGGCACAUCUU”, the “apparent Kd” value under setting [1] is 174 nM and the “apparent Kd” value under setting [2] came to 160 nM.

In the case of “AAUUUGCACGCAGGAUAUCGAUAUAAAAGCUGACGAGAAGGGCGGUACAUGAGGAUCACCCAUGUGAACGCCGGGUGGUCUCGU”, the “apparent Kd” value under setting [1] amounted to 6.55 nM and the “apparent Kd” value under setting [2] amounted to 9.34 nM. Taken in the same sequence, the figures for “ACAUGAUAUGUAGGAUAUCACAUUAAUUGAUUAAUAUUUCUAUAUAGAAUUUGAGAAGGACAUUUACAUGAGGAUCACCCAUGU” were 10.3 nM and 10.3 nM. Take “UUGGUGUCAGGAUAUGCUUAAUGUGUUUUAUUAUAAUAUAUACAUGAGGAUCACCCAUGUAGAAGGGACGUUGU”: the “apparent Kd” value under setting [1] came to 60.6 nM and the “apparent Kd” value under setting [2] worked out at 53.2 nM.

With “UGUUUAUAUGAAGGAUAUACUUAACAUGAGGAUCACCCAUGUGGUGUUGUGAGUGAGUGAGUUUAGUAGAAGGUCAAUUAUUUU”, the “apparent Kd” value stood at 286 nM under setting [1] and 643 nM under setting [2]. On to “UUGUCUCAUGAGAAGGACAUGAGGAUCACCCAUGUAGGAUAUCAUGGGUCAGUGGAAUUGAAUCUUCGGAUUCAAUAACUCUAC”, for which the “apparent Kd” value was 15 nM under setting [3] and 7 nM under setting [4]. Consider “UGCAGACGAGGAUAUAGAUUUAAGUACAUGAGGAUCACCCAUGUGCAUAUGUAUUUAGAUUUAGAAGGCGUCUGCU”, for which the “apparent Kd” value under setting [1] worked out at 415 nM and the “apparent Kd” value under setting [2] was found to be 383 nM. Taken in the same sequence, the figures for “GUUAUGCGGCAGGAUAUCCAUCCGCGGUAUGAUGGAGAAGGGCCGACAUGAGGAUCACCCAUGUGCGUCCUAAG” were 55.6 nM and 198 nM.

Take “AAGAAACAUGAGGAUCACCCAUGUCACCUCACACGAGGAUAUCUGAAUCGAUUAGAUUACGGAGAAGGCGUGAUAA”: the “apparent Kd” value under setting [3] worked out at 27.5 nM and the “apparent Kd” value under setting [4] was 20.6 nM. Taken in the same sequence, the figures for “GGACGUCAGAUUAACAUGAGGAUCACCCAUGUCUUUUGACAUGAGGAUAUCCAUCCUAAUUGGAUGGAGAAGGCAUGGACGUCC” were 975 nM and 189 nM.

With “UCUCGACAUGAGGAUCACCCAUGUCAGGAUAUUGUAUUGGAGGUUUUUUACCUUAUGGCAAGAAGGGAUGUGUG”, the “apparent Kd” value runs as follows: under setting [1], 20.6 nM; under setting [2], 21.6 nM. “CGUUAAUAUCGAGGAUAUGUCUAGACACAUGAGGAUCACCCAUGUAUGUGUAUAGAAGGCGAUAUUAACAGCAUGUUACAUCCC”: the “apparent Kd” value by setting is: under setting [3], 46.6 nM; under setting [4], 18.8 nM. For “UUAUGUCGCGUAGGAUAUCAUUAGAUUUGUAAUUUAAUUGUAAUUUCGAUAUGAGAAGGACGUACACAUGAGGAUCACCCAUGU”, the “apparent Kd” value is, setting by setting: under setting [1], 16.4 nM; under setting [2], 14.2 nM. Consider “CGCCUGUAAGGAUAUUAGUAGUAGUCAGAAAAGACUAUUACUGAGAAGGUACAUGAGGAUCACCCAUGUUGGCG”, for which the “apparent Kd” value was determined as 15.3 nM under setting [1] and 20.4 nM under setting [2]. Taken in the same sequence, the figures for “UCAAGUAUGUAGGAUAUCGAUGUCGAAAGACAUCGAGAAGGACGUACAUGAGGAUCACCCAUGUAACUUGCAUG” were 296 nM and 270 nM.

With “UUGGGACAUGAGGAUCACCCAUGUAAGGAUAUUGGCGCGCCGGCUCUGUCUGUUCCGCCGAGAAGGUACACGUU”, the “apparent Kd” value under setting [1] came to 104 nM and the “apparent Kd” value under setting [2] is 173 nM. Taken in the same sequence, the figures for “GAACGUGAUGUAAGGAUAUGUAGCCAUCGAGGCGUAUAGAAGGUACAUGAGGAUCACCCAUGUGAGCUCGUUAU” were 36.7 nM and 44.6 nM. Turning to “GGAUCGAGUGUGAGGAUAUGCUGGUCGUAAGAUCAGCAGAAGGCACAUGAGGAUCACCCAUGUGAAAACGGUCC”, the “apparent Kd” value is, setting by setting: under setting [1], 24.7 nM; under setting [2], 164 nM.
